The source made the active and inactive calls. The rule behind the calls is not given here.
Assays:
Liver carboxylesterase 1 [1] = molecular target: T1, Liver carboxylesterase 1 (Homo sapiens, UniProt P23141); assay: Inhibition of human liver carboxylesterase1 using o-nitrophenyl acetate as substrate after 5 mins by spectrophotometry
T1 sequence (P23141 whole entry): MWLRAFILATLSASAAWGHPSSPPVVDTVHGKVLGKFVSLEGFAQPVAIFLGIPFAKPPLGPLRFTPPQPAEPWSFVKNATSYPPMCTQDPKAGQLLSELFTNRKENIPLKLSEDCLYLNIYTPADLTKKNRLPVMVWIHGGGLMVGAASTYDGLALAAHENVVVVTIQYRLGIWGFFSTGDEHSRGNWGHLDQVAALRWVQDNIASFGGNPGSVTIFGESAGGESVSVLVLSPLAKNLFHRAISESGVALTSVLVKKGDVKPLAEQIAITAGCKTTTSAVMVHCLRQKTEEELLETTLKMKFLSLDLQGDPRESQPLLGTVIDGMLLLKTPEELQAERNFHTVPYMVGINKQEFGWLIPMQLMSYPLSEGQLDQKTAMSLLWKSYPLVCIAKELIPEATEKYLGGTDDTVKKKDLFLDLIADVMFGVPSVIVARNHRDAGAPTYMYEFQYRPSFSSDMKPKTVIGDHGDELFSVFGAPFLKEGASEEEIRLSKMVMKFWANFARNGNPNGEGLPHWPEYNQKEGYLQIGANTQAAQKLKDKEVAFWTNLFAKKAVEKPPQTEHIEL
Method in brief: (§1)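 hCE1 and rabbit liver CE were purified from baculovirus-infected Spodoptera frugiperda cells, with 3 mM o-nitrophenyl acetate as substrate. A4₂₀ was read every 15 s for 5 min versus no-inhibitor wells. Screening was at 100 μM; compounds giving >50% reduction were rescreened from 1 pM to 100 μM. Ki came from fitting a partial-inhibition (α, β) model.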

Acetylcholinesterase = Acetylcholinesterase (Homo sapiens, UniProt P22303); assay: Inhibition of human acetylcholinesterase using acetylthiocholine as substrate by spectrophotometry
Method in brief: (§2)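 Human AChE and BChE were commercial enzymes. Substrate was 1 mM acetylthiocholine for AChE and 1 mM butyrylthiocholine for BChE.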

Cholinesterase = Cholinesterase (Homo sapiens, UniProt P06276); assay: Inhibition of human butyrylcholinesterase using butyrylthiocholine as substrate by spectrophotometry; method in brief: as §2
Liver carboxylesterase 1 [2] = molecular target: T2, Liver carboxylesterase 1 (Oryctolagus cuniculus, UniProt P12337); assay: Inhibition of rabbit liver carboxylesterase using o-nitrophenyl acetate as substrate after for 5 mins by spectrophotometry; method in brief: as §1
T2 sequence (P12337 whole entry): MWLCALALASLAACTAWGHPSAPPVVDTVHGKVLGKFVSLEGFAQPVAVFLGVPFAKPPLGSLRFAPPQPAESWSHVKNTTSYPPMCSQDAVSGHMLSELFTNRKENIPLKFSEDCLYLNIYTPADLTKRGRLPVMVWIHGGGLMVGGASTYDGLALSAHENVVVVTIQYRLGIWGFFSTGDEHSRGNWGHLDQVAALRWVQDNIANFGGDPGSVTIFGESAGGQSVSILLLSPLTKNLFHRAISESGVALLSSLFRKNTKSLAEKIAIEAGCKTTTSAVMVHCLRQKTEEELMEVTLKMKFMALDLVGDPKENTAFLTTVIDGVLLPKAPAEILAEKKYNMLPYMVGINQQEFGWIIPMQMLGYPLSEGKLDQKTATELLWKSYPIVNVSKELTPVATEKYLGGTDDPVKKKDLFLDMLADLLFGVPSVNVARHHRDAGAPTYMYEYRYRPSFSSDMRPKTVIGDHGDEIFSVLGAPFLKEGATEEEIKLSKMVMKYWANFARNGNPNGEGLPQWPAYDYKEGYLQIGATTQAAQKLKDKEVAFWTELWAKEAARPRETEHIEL

[3] = Stability of the compound assessed as hydrolysis liberating phenol in aqueous solution at pH 7.4 after 5 mins; format: physicochemical; settings: read-out: Activity
Method in brief: (§3)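 Compound at 200 μM in 50 mM Hepes pH 7.4, held 1, 5 or 20 min at rt or 37°C, with or without CE. Reactions were stopped with acetonitrile. Products were identified by reverse-phase HPLC with UV detection against phenol/thiophenol/aniline marker standards and no-enzyme samples.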

Cocaine esterase [4] = molecular target: T3, Cocaine esterase (Homo sapiens, UniProt O00748); assay: Inhibition of human intestinal carboxylesterase using o-nitrophenyl acetate as substrate after 5 mins by spectrophotometry
T3 sequence (O00748 whole entry): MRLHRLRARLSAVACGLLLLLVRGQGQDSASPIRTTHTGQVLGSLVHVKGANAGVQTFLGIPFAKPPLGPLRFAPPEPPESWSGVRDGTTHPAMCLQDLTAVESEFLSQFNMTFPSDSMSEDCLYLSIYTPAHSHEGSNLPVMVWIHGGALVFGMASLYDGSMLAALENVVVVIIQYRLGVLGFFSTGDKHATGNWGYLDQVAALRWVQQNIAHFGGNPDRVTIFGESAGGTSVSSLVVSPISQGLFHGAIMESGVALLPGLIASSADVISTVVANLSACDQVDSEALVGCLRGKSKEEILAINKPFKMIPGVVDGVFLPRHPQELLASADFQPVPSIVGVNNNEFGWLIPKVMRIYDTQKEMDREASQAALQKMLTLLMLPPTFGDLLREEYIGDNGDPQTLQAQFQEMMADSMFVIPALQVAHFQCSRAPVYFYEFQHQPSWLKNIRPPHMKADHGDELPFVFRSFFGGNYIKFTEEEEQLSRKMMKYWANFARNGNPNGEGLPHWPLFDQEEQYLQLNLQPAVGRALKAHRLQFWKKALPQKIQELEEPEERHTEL

[5] = Cytotoxicity against human U373MG cells expressing human intestinal carboxylesterase after 4 days in drug free medium by coulter counter; format: functional, cell-based, U-373MG ATCC; settings: U373 MG, 96 h
[6] = Cytotoxicity against human U373MG cells expressing human intestinal carboxylesterase after 4 days in drug free medium by coulter counter in presence of CPT-11; format: functional, cell-based, U-373MG ATCC; settings: U373 MG, 96 h
Method in brief: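 U373MG cells stably expressing hiCE, seeded at 50,000 cells/well and left to adhere overnight. Cells were pre-incubated 1 h with inhibitor (10 μM), then exposed 2 h to inhibitor plus CPT-11 (0–100 μM). After washing, cells grew 4 days (~3 doublings) in drug-free medium and were counted. Runs were in triplicate, with survival compared to inhibitor-free controls. IC50 was taken from survival curves.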

U373 MG = assay: Reduction of CPT-11 induced cytotoxicity against human U373MG cells at 10 uM pre-incubated for 1 hr measured after 4 days in drug free medium by coulter counter; format: functional, cell-based; settings: U-373MG ATCC
Method in brief: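 U373MG cells expressing hiCE were plated at 50,000 cells/well and left to adhere overnight. They got 1 h pre-incubation with 10 μM inhibitor, then 2 h with inhibitor plus CPT-11 (0–100 μM). Cells were washed, grown 4 days drug-free and Coulter-counted. Runs were in triplicate against no-inhibitor controls, and IC50 came from survival curves.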

[7] = molecular target: T4, intestinal carboxylesterase (cocaine esterase) (Homo sapiens, UniProt O00748); assay: Inhibition of intestinal carboxylesterase in human U373MG cells using 4-methylumbelliferone acetate as substrate at 10 uM after 1 hrs pre-incubation by fluorimetry; format: cell-based, U-373MG ATCC; settings: U373MG cells with intestinal carboxylesterase, probe 4-methylumbelliferone acetate
T4 sequence (O00748 whole entry): T3 sequence (O00748 whole entry)

Cocaine esterase [8] = molecular target: T3, Cocaine esterase; assay: Inhibition of human intestinal carboxylesterase assessed as hydrolysis of CPT-11 after 5 mins by HPLC
[9] = Stability of the compound assessed as hydrolysis liberating thiophenol in aqueous solution at pH 7.4 after 5 mins; format: physicochemical; set-up: scale not given: the % may be the effect or the level left; settings: buffer, pH 7.4, 5 min; method in brief: as §3

Chain of Cholinesterase (P06276 whole entry): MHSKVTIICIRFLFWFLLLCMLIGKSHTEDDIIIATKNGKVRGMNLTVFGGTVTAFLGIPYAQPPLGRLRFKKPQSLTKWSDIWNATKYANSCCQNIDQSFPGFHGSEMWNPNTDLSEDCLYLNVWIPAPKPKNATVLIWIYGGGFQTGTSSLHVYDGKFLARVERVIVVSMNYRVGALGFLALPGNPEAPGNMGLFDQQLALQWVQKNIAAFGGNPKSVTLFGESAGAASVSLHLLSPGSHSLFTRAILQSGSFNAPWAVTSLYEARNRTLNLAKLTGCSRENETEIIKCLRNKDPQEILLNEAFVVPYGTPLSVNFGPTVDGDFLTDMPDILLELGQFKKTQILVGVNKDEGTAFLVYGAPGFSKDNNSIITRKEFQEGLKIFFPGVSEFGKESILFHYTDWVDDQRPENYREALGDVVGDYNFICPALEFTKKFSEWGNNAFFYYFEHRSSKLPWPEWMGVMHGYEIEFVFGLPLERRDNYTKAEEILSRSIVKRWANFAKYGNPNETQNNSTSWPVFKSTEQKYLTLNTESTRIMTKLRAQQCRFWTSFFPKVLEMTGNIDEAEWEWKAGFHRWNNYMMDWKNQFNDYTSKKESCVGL
Chain of Acetylcholinesterase (P22303 whole entry): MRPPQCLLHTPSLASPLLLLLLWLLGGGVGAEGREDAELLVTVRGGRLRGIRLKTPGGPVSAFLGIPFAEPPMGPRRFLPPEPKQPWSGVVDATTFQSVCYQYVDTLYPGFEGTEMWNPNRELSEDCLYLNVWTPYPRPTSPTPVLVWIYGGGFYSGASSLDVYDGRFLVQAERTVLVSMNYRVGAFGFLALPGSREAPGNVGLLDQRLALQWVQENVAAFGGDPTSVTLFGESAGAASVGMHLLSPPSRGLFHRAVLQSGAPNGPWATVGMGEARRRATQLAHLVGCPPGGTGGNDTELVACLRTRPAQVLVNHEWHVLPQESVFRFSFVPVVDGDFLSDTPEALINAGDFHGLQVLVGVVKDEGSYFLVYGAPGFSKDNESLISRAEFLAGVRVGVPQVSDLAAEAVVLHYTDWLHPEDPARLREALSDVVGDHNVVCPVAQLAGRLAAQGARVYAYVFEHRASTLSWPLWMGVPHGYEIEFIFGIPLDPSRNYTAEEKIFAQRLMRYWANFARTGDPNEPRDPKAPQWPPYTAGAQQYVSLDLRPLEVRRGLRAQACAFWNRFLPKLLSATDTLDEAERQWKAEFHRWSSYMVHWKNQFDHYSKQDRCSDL

Structure (SMILES) | Ki (Liver carboxylesterase 1 [1]) | Ki (Acetylcholinesterase) | Ki (Cholinesterase) | Ki (Liver carboxylesterase 1 [2]) | Ki (Cocaine esterase [4]) | also measured
CCCCCC(=O)C(=O)CCCCC | 0.003 µM | > 100 µM | > 100 µM |  |  | 
CCCC(=O)C(=O)CCC | 8.06 µM | > 100 µM | > 100 µM | 17.8 µM |  | 
O=C(Oc1ccccc1)C(=O)Oc1ccccc1 [DIPHENYL ETHANEDIOAT] | > 100 µM | > 100 µM | > 100 µM | > 100 µM | > 100 µM | degraded at 5 min [3]: > 40%
CCCCCCC(=O)C(=O)CCCCCC | 0.0048 µM | > 100 µM | > 100 µM |  |  | IC50 [5]: > 100 µM; IC50 [6]: 4 µM; Activity (U373 MG): inactive
CCCCC(=O)C(=O)CCCC | 0.0466 µM | > 100 µM | > 100 µM |  |  | 
CCCC(=O)C(=O)c1ccccc1 | 0.102 µM | > 100 µM | > 100 µM |  |  | 
CCC(=O)C(=O)c1ccccc1 | 1.55 µM | > 100 µM | > 100 µM | 12.5 µM | 2.42 µM | inhibition at 1 h, 10 µM [7]: 70.3%; Ki (Cocaine esterase [8]): 2.01 µM
CCCCCC(=O)C(=O)c1ccccc1 | 0.00665 µM | > 100 µM | > 100 µM | 0.11 µM |  | 
O=C(C(=O)C1CCCCC1)C1CCCCC1 | 0.005 µM |  |  | 0.027 µM | 0.072 µM | 
O=C(Nc1ccccc1)C(=O)Nc1ccccc1 | > 100 µM | > 100 µM | > 100 µM | > 100 µM | > 100 µM | 
CCCCCCCCC(=O)C(=O)CCCCCCCC | 0.00084 µM | > 100 µM | > 100 µM |  |  | 
CCC(=O)C(=O)CC | > 100 µM | > 100 µM | > 100 µM | > 100 µM | > 100 µM | 
O=C(Cc1ccccc1)C(=O)Cc1ccccc1 | 3.08 µM | > 100 µM | > 100 µM | > 100 µM | 21.6 µM | 
CCCCCCC(=O)C(=O)c1ccccc1 | 0.00219 µM | > 100 µM | > 100 µM | 0.0281 µM |  | IC50 [5]: > 100 µM; IC50 [6]: 10.2 µM
O=C(C(=O)c1ccccc1)c1ccccc1 [BENZIL] |  |  |  |  |  | IC50 [5]: > 100 µM; IC50 [6]: 22.9 µM
CCc1c2c(nc3ccc(OC(=O)N4CCC(N5CCCCC5)CC4)cc13)-c1cc3c(c(=O)n1C2)COC(=O)[C@]3(O)CC |  |  |  |  |  | IC50 [5]: 3.6 µM
O=C(Sc1ccccc1)C(=O)Sc1ccccc1 | > 100 µM | > 100 µM | > 100 µM | > 100 µM | > 100 µM | Activity [9]: > 40%
CCCCCCCC(=O)C(=O)CCCCCCC | 0.0076 µM | > 100 µM | > 100 µM |  |  | 
O=C(Cc1ccccc1)C(=O)C(Br)c1ccccc1 (stereo not given) | 2.63 µM | > 100 µM | > 100 µM | 3.68 µM |  | 
O=C(C(=O)C(Br)c1ccccc1)C(Br)c1ccccc1 (stereo not given) | 0.107 µM | > 100 µM | > 100 µM |  |  | 
CCCCC(=O)C(=O)c1ccccc1 | 0.0261 µM | > 100 µM | > 100 µM |  |  | 
